The target of series [1] is D(2) dopamine receptor (Homo sapiens, UniProt P14416). In words: Inhibition of human dopamine D2S receptor at 10 uM.
The nature of series [2]: Inhibition of rat L-type calcium channel (verapamil site) at 10 uM.
In series [3] the test system is MDA-MB-231. In words: Antiproliferative activity against human MDA-MB-231 cells assessed as cell growth inhibition at 0.4 to 100 uM after 6 days by XTT assay. The note with it: mda-mb-231, 144 h, dose 0.4-100 µM, time 6 day. Format: cell-based. Summed up:
(§1)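 Cells grown in RPMI with 10% FBS, 2 mM L-glutamine, penicillin/streptomycin and 1% non-essential amino acids. Seeded at 5 x 10³ cells/well and left 24 h at 37 °C, then treated at 100 μM to 0.4 μM. Exposure 6 days at 37 °C with fresh treatment medium every 48 h. Doxorubicin 10 μM and DMSO 0.01% served as controls. XTT with 1.25% PMS for 2 h; absorbance at 450 minus 650 nm, as % viable versus DMSO. Curves fitted by four-parameter non-linear regression. Mean ± SEM, n = 3/concentration, ≥3 independent experiments.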

In series [4] the target is T1, Transient receptor potential cation channel subfamily V member 6 (Homo sapiens) (UniProt Q9H1D0).
T1 sequence (whole entry): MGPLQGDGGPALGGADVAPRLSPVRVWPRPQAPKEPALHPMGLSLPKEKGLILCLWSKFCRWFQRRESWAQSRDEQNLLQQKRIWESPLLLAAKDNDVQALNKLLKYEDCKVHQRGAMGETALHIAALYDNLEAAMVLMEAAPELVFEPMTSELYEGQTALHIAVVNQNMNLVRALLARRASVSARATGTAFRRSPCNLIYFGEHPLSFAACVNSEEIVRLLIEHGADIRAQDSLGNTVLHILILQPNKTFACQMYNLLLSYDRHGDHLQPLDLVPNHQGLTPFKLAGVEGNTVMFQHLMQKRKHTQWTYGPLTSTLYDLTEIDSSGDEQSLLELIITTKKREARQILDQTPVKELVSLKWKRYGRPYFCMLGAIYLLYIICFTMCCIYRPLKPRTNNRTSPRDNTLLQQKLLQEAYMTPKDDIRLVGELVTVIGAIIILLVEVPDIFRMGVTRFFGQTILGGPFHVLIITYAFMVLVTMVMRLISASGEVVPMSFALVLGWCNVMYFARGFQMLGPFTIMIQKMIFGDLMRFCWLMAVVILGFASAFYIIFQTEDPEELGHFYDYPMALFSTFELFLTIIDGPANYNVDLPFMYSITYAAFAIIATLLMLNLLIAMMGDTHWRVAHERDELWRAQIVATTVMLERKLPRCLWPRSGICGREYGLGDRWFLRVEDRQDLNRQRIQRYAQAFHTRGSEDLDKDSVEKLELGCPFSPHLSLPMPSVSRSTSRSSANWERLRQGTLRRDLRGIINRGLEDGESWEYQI
The series is described as follows: Inhibition of human TRPV6 expressed in HEK293 cells assessed as reduction in Cd2+ influx at 10 uM preincubated with compound followed by Cdcl2 addition measured for 12 to 30 mins by Leadmium-green and Alexafluor-594 conjugate based confocal microscopic analysis. The class given is cell-based. The conditions noted are these: time lower […], time upper 30.0 min. Summed up:
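HEK-hTRPV6 cells on poly-D-lysine chambered coverglass, 24 h. Stained 30 min at 37 °C in nominally Ca²⁺-free buffer with Leadmium Green, Hoechst 33258 and WGA-Alexa Fluor 594 at 5, 1 and 5 ng/µL final. Washed, then test compound at 10 µM or DMSO added. CdCl2 at 50 µM final was added at the start of 30 min confocal imaging at 100X. Total fluorescence per channel was plotted over time.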

The test system of series [5] is T47D. In words: Antiproliferative activity against human T47D cells assessed as cell growth inhibition at 0.4 to 100 uM after 6 days by XTT assay. The class given is cell-based. The note with it: human, t47d, 144 h, 100 µM; dose 0.4-100 µM, time 6 day. Put shortly: as §1
In general terms: Tetrazolium dyes change colour on reduction, which living cells bring about.

Series [6] has as its system MCF7. In words: Antiproliferative activity against human MCF7 cells assessed as cell growth inhibition at 0.4 to 100 uM after 6 days by XTT assay. The class given is cell-based. The conditions noted are these: mcf7, 144 h, dose 0.4-100 µM, time 6 day. Put shortly:
as §1

Series [7] concerns the target T2, D(4) dopamine receptor (Homo sapiens, UniProt P21917).
T2 sequence (P21917 whole entry): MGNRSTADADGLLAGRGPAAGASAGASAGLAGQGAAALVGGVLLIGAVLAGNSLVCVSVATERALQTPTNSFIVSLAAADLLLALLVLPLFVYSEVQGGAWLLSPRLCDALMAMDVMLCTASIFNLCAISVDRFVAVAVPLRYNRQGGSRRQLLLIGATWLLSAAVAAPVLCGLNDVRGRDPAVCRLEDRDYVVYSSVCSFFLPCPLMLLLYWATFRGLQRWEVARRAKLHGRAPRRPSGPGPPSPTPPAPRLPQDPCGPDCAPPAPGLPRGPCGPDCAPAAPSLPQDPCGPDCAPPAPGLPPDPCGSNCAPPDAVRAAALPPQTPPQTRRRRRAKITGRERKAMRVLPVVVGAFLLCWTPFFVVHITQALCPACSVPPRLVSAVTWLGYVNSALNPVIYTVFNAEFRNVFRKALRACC
The series is described as follows: Inhibition of human dopamine D4.4 receptor at 10 uM.

Series [8] has as its system HEK293. In words: Antiproliferative activity human HEK293 cells expressing human TRPV6 assessed as cell growth inhibition at 0.4 to 100 uM after 6 days by XTT assay. Format: cell-based. The conditions noted are these: hek293, 144 h, dose 0.4-100 µM, time 6 day.
In series [9] the target is T1, Transient receptor potential cation channel subfamily V member 6 (Homo sapiens). In words: Inhibition of human TRPV6 expressed in HEK293 cells assessed as reduction in cadmium induced cytotoxicity by measuring increase in cell survival at 10 uM incubated for 24 hrs by XTT assay. The class given is cell-based. Put shortly: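 HEK293 wt or HEK-hTRPV6 cells in DMEM with 10% FBS, glutamine, penicillin/streptomycin and non-essential amino acids. Seeded at 1.5 x 10⁴ cells/well and left 24 h, then given CdCl2 at 50 to 0.05 µM with or without test compound at 1.0 or 10 µM; blank was 0.01% DMSO. Incubation 24 h at 37 °C. XTT/PMS read for 2 h at A450−A650, as % viable versus blank. n = 4/concentration, 2 independent experiments.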

Series [10] deals with D(1A) dopamine receptor (Homo sapiens, UniProt P21728). The series is described as follows: Inhibition of human dopamine D1 receptor at 10 uM.

Molecules are shown by their SMILES. Active and inactive are the calls of the source. The rule behind the calls is not given here.

Chain of D(2) dopamine receptor (P14416 whole entry): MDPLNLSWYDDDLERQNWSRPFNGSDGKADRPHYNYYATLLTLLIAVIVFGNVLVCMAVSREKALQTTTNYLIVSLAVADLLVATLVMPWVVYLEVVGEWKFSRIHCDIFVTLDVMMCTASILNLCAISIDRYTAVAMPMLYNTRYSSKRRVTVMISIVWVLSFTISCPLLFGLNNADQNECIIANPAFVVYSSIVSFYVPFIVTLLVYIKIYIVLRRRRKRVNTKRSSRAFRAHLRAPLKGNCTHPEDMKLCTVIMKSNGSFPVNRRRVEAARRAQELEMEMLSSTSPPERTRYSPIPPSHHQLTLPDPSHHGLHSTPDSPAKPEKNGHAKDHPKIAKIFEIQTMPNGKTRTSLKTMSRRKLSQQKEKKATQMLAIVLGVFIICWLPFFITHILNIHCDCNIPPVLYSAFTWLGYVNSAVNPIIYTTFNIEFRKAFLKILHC
Chain of D(1A) dopamine receptor (P21728 whole entry): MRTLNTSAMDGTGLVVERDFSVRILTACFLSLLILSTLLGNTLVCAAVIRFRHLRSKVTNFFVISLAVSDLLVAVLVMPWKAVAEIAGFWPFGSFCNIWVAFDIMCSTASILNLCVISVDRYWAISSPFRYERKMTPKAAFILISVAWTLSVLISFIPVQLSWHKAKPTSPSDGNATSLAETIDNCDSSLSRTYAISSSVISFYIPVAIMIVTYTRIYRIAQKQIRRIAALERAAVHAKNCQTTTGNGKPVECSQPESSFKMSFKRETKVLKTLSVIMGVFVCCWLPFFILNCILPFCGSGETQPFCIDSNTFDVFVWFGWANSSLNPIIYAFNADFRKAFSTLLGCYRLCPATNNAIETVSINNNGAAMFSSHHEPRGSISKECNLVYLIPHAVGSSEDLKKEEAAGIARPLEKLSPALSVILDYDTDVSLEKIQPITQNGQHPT

As for `O=c1ccc(CN2CCN([C@H]3CC[C@@](O)(c4cccc(C(F)(F)F)c4)CC3)CC2)c[nH]1`, the “inhibition (INH)” value in series [1], in series [2], in series [7] and in series [10] was “Not Active” in each case. The Activity result in series [3], in series [5], in series [6] and in series [8] was “Non-Toxic” each time. In addition, the inhibition entry in series [4] and in series [9] was “Active” throughout.

These data come from ChEMBL document CHEMBL4680064, “Natural product inspired optimization of a selective TRPV6 calcium channel inhibitor” (RSC Med Chem, 2020).
